Experimental findings from ChEMBL document CHEMBL1139917, “Synthesis of isoquinuclidine analogs of chloroquine: antimalarial and antileishmanial activity” (Bioorg Med Chem, 2007) are described below.

Usually IC50 stands for the midpoint of a concentration-inhibition curve. The IC90 is the concentration needed for an effect of 90%.

In brackets after ≈: the same amount, converted by molar mass. A value given as a limit tells only on which side of the number the result lay.

Data set [1] is described as follows: Selectivity index, ratio of IC50 for Vero cells to IC50 for chloroquine-resistant Plasmodium falciparum W2. The format is functional. The method, boiled down: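 Vero (monkey kidney fibroblast) cytotoxicity was run in parallel with the P. falciparum W2 assay using the Neutral Red assay, with IC50 taken from growth inhibition curves. The selectivity index is the Vero IC50 divided by the W2 IC50.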

Data set [2] relates to Vero. Description: Cytotoxicity against Vero cells by neutral red assay. The format is cell-based. Particulars: chlorocebus sabaeus. Summed up: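 VERO (monkey kidney fibroblast) cells tested in parallel with the antiparasitic assays. Viability read by Neutral Red assay. IC50 computed from growth inhibition curve.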
Data set [3] relates to Leishmania donovani. Briefly: Antileishmanial activity against Leishmania donovani promastigotes after 72 hrs by Alamar blue assay. The format is functional, organism-based. Summed up:
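Leishmania donovani promastigote culture at 2 × 10⁶ cells/mL, 96-well format; compounds diluted in DMSO. Incubation 72 h at 26 °C. Growth read by Alamar blue adapted to fluorometric readout. Pentamidine and amphotericin B as standard agents. IC50 computed from growth inhibition curve.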

For data set [4], the system named is Plasmodium falciparum. Description: Antimalarial activity against chloroquine-resistant Plasmodium falciparum W2. The format is functional, organism-based. Summed up:
(§1)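 P. falciparum D6 (Sierra Leone, chloroquine-sensitive) and W2 (Indochina, chloroquine-resistant) clones were kept in type A human RBCs and subcultured daily. The assay used infected-cell suspensions at 2% parasitemia and 2% hematocrit in 96-well microplates, run in duplicate across several concentrations. IC50 was taken from dose curves. Artemisinin and chloroquine served as drug controls, with DMSO as vehicle control.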

Data set [5] can be described thus: Selectivity index, ratio of IC50 for Vero cells to IC50 for chloroquine-sensitive Plasmodium falciparum D6. The format is functional. Summed up:
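Ratio of Vero cell cytotoxicity (Neutral Red, run in parallel) to activity against P. falciparum D6 (Sierra Leone, chloroquine-sensitive). Parasite assay: D6 grown in type A human RBCs, subcultured daily; infected cells at 2% parasitemia, 2% hematocrit in 96-well plates; duplicate wells at several concentrations. IC50 from dose curves; DMSO vehicle control.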

Data set [6] deals with Plasmodium falciparum. Briefly: Antimalarial activity against chloroquine-sensitive Plasmodium falciparum D6. The format is functional, organism-based. The method, boiled down: as §1

As to `CN(C)CC1CC2CCC1N(c1ccnc3cc(Cl)ccc13)C2` (stereo not drawn), the “Ratio IC50” value in data set [1] is reported as above 264.4; in data set [5], above 396.7. Also, the Activity result in data set [2] is given as “Non-toxic”. Besides, the values for the half-inhibitory concentration (IC50) in data set [3], in data set [4] and in data set [6] were 1.9 µg/mL (≈ 5.76 µM), 0.018 µg/mL (≈ 0.0546 µM) and 0.012 µg/mL (≈ 0.0364 µM), respectively. In data set [3], this compound gave an IC90 of 6 µg/mL (≈ 18.2 µM).

Turning to `NCC1CC2CCC1N(c1ccnc3cc(Cl)ccc13)C2` (stereo not drawn), the “Ratio IC50” value in data set [1] is given as above 26.4; in data set [5], above 36.6. Further, the Activity entry in data set [2] is reported as “Non-toxic”. Also, the concentration for half-maximal inhibition (IC50) in data set [3] stood at 4.2 µg/mL (≈ 13.9 µM); in data set [4] it was 0.18 µg/mL (≈ 0.596 µM); in data set [6], 0.13 µg/mL (≈ 0.431 µM). The compound also came in with a concentration for an effect of 90% (IC90) in data set [3] of 20 µg/mL (≈ 66.3 µM).

As for `CN1CC2CCC1C(CNc1ccnc3cc(Cl)ccc13)C2` (stereo not drawn), the “Ratio IC50” value is recorded as above 1190 in data set [1] and above 1252.3 in data set [5]. Also, in data set [2], the Activity entry was “Non-toxic”. Besides, the 50% inhibitory concentration (IC50) in data set [3] stood at 3 µg/mL (≈ 9.5 µM); in data set [4], 0.004 µg/mL (≈ 0.0127 µM); in data set [6], 0.0038 µg/mL (≈ 0.012 µM). The 90% effect concentration (IC90) in data set [3] was 6.5 µg/mL (≈ 20.6 µM).

As to `N#CC1CC2CCC1N(c1ccnc3cc(Cl)ccc13)C2` (stereo not drawn), the “Ratio IC50” value in data set [1] was above 28; in data set [5], above 13.6. Besides, the Activity entry in data set [2] is recorded as “Non-toxic”. For the same compound, the IC50 in data set [3] came out at 16 µg/mL (≈ 53.7 µM); in data set [4], 0.17 µg/mL (≈ 0.571 µM); in data set [6], 0.35 µg/mL (≈ 1.18 µM). In addition, it took 33 µg/mL (≈ 111 µM) to reach the 90% level in data set [3] (IC90).

Take `CCNCC1CC2CCC1N(c1ccnc3cc(Cl)ccc13)C2` (stereo not drawn): the “Ratio IC50” value in data set [1] is reported as above 43.2; in data set [5], above 17. In data set [2], the Activity result is on record as “Non-toxic”. Besides, the half-inhibitory concentration (IC50) in data set [3] amounted to 7.2 µg/mL (≈ 21.8 µM); in data set [4], 0.11 µg/mL (≈ 0.333 µM); in data set [6] it was 0.28 µg/mL (≈ 0.849 µM). The compound further displayed a concentration for an effect of 90% (IC90) in data set [3] of 29 µg/mL (≈ 87.9 µM).

`CCN(CC)CC1CC2CCC1N(c1ccnc3cc(Cl)ccc13)C2` (stereo not drawn): the “Ratio IC50” value in data set [1] is above 23.8; in data set [5], above 15.4. In addition, the Activity entry in data set [2] is listed as “Non-toxic”. In addition, the IC50 in data set [3] turned out to be 3.8 µg/mL (≈ 10.6 µM); in data set [4], 0.2 µg/mL (≈ 0.559 µM); in data set [6], 0.31 µg/mL (≈ 0.866 µM). In data set [3], this compound displayed a 90% effect concentration (IC90) of 8 µg/mL (≈ 22.4 µM).

Regarding `C[C@@H]1[C@H](O)[C@@H](C)/C=C/C=C/C=C/C=C/C=C/C=C/C=C/[C@H](O[C@@H]2O[C@H](C)[C@@H](O)[C@H](N)[C@@H]2O)C[C@@H]2O[C@](O)(C[C@@H](O)C[C@@H](O)[C@H](O)CC[C@@H](O)C[C@@H](O)CC(=O)O[C@H]1C)C[C@H](O)[C@H]2C(=O)O` [AMPHOTERICIN B], in data set [3], the half-maximal inhibitory concentration (IC50) was found to be 0.18 µg/mL (≈ 0.195 µM) and the 90% effect concentration (IC90) stood at 1.8 µg/mL (≈ 1.95 µM).

Regarding `C[C@@H]1CC[C@H]2[C@@H](C)C(=O)O[C@@H]3O[C@@]4(C)CC[C@@H]1[C@]32OO4` [ARTEMISININ], the values for the IC50 in data set [4] and in data set [6] were 0.0018 µg/mL (≈ 0.00638 µM) and 0.0036 µg/mL (≈ 0.0128 µM), respectively.

In data set [3], `N=C(N)c1ccc(OCCCCCOc2ccc(C(=N)N)cc2)cc1` [PENTAMIDINE] gave a half-maximal inhibitory concentration (IC50) of 2.8 µg/mL (≈ 8.22 µM) and a concentration for an effect of 90% (IC90) of 10 µg/mL (≈ 29.4 µM).
